# Source: PubChem (several laboratories)
# In the library only some 4% were active in any assay of this set; here they are far more common.
# KCNQ1 pot = potentiates or activates the human KCNQ1 potassium channel; CHO-K1 KCNQ1, thallium flux FluxOR fluorescence; stronger effect = higher value; B-score at 10 µM; AID 2648; P51787; 310,000 compounds, 0.35% hits;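 active = fluorescence ratio B-score, a plate-corrected score, at least three library SD, with initial intensity B-score within 5 SD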
#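 Test system: CHO-K1 cells stably expressing KCNQ1 / Medium: assay buffer / Also added: depolarizing K+/Tl+ stimulus, K2SO4 and Tl2SO4 each 12.5 mM in 5x stock / Incubation: 90 min dye loading and 20 min compound exposure, both at room temperature / Signal: thallium influx via FluxOR fluorescence, kinetic imaging / Evaluation: B score of baseline-normalized fluorescence ratio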
# KCNK3 block = human KCNK3 channel inhibition, primary screen. 340,000 compounds, 0.84% hits. CHO-KCNK3 thallium flux, FluxOR fluorescence; stronger effect = lower value. B-score at 10 µM. AID 602410. O14649;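 active = B-score under library mean minus 4 SD, starting fluorescence ratio at most library mean plus 5 SD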;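 note: more negative B-score means stronger inhibition of thallium flux through KCNK3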
# Target sequence (O14649 whole entry, looked up): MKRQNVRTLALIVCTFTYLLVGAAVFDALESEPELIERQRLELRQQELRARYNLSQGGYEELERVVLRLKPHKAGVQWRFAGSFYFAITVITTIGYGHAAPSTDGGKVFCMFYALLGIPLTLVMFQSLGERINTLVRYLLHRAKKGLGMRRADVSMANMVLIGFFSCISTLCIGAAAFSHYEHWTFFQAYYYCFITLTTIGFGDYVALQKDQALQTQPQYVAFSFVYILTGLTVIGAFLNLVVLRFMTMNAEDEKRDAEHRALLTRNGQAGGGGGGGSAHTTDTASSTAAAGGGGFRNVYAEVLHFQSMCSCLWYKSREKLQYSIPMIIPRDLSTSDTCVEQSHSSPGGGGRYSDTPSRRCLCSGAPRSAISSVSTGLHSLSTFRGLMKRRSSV
# hERG rescue = shields human hERG channel from block by proarrhythmic agents; Q12809; CHO-hERG, FluxOR thallium flux, dofetilide IC70 present; activation (rescue from dofetilide block), less the hit threshold, % at 10 µM; 310,000 compounds, 0.51% hits;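 active = activation above the mean of controls blocked by dofetilide plus 5 SD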;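 note: thallium influx through hERG after potassium depolarization seen as dye fluorescence rise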
# KCNQ1 block = blocks the human KCNQ1 potassium channel. AID 2642. CHO-K1 KCNQ1, FluxOR thallium flux fluorescence; stronger effect = higher value. B-score at 10 µM. 310,000 compounds, 1.3% hits;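 active = compounds whose thallium flux B-score, printed positive for inhibition, exceeds three library SD while starting fluorescence stays within three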;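 note: channel opened by potassium depolarization with thallium stimulus after 20 min compound exposure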
# PHOSPHO1 inh = inhibitors of human PHOSPHO1 phosphatase | 290,000 compounds, 1.1% hits | recombinant PHOSPHO1, absorbance phosphatase assay | inhibition, % at 13.3 µM | Q8TCT1; in the data active = inhibition above about 60%
# KCNK9 block = blocks the human KCNK9 two-pore domain potassium channel; Q9NPC2; HEK293 KCNK9, FluxOR thallium flux fluorescence; stronger effect = lower value; B-score at 10 µM; 310,000 compounds, 1.2% hits; AID 488922;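 active = ratio B-score over 3 SD below the library mean, with starting fluorescence within 5 SD of its mean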;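 note: negative B-score means less thallium flux so channel inhibition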
# * hit, by the source's call; i = inactive; / = not tested or not shown.
SMILES,KCNQ1 pot,KCNK3 block,hERG rescue,KCNQ1 block,PHOSPHO1 inh,KCNK9 block
Cc1cccc(C(=O)N(CCc2ccccc2)Cc2ccccc2)c1[N+](=O)[O-],i,i,-9,6*,15,i
Cc1cccc(NC(=O)CN2C(=O)S/C(=C\c3ccc(-c4cccc(C(=O)O)c4C)o3)C2=O)c1,i,i,21*,i,53,i
CC1(C)Cc2c(c(N3CCOCC3)nc3snc(N)c23)CO1,i,i,-20,i,22,-7*
COc1ccc2[nH]c3c(=O)n(CCCCC(=O)N4CCC(C(N)=O)CC4)c(=S)[nH]c3c2c1,i,i,-7,i,104*,i
Cn1nnnc1SCc1csc(Nc2ccccc2)n1,i,i,-3,i,95*,i
COCCOC(=O)c1c(NC(=O)CN2c3ccccc3CC2C)sc(C(N)=O)c1C (centres undefined),i,i,-5,i,-65,i
CS(=O)(=O)Nc1ccc(C2=NN(C(=O)c3ccco3)C(c3ccc(F)cc3)C2)cc1 (centres undefined),i,i,-17,i,19,i
COc1ccc(C2c3c(oc4ccc(Cl)cc4c3=O)C(=O)N2CCN2CCOCC2)cc1 (centres undefined),i,i,-7,i,20,i
COc1ccc(-n2ncc3c2CC(C)(C)CC3NC(=O)CCn2cncn2)cc1 (centres undefined),i,i,-8,i,90*,i
O=C1CCSc2ccc(Cl)cc2N1Cc1ccc(Cl)cc1,i,i,-11,i,21,-7.6*
Brc1csc(C=Nc2ccc3c(c2)OCCOCCOCCOCCO3)c1,i,i,1,i,-12,i
CCCC(=O)Nc1cccc(C(=O)Nc2ccccc2OCC)c1,i,/,-9,i,-5,-7.8*
COC(=O)C1CCN(C(=O)c2cc(-c3ccc(Cl)s3)nc3ccccc23)CC1,/,-9.1*,/,/,/,/
Cc1ccc(CSC(Nc2ccc(F)cc2)=C(C#N)C#N)cc1,i,i,-10,i,13,i
COC(=O)c1nn(-c2ccccc2)c(Cl)c1/C=N/O,i,i,-20,i,45,i
O=C(O)c1cc(-c2ccc(/C=C3\NC(=O)N(c4ccccc4)C3=O)o2)ccc1Cl,i,i,-14,i,67*,i
N#Cc1c(/N=C/c2cccs2)sc2c1CCCCC2,i,i,-17,6*,39,i
Cc1ccc(C(=O)OCC(=O)N2CC(C)CC(C)C2)cc1S(=O)(=O)N1CCOCC1 (centres undefined),i,i,-9,i,-14,i
Cn1nc(-c2ccc(N3CCOCC3)c(NS(=O)(=O)c3ccc(Cl)cc3)c2)c2ccccc2c1=O,/,-10*,/,/,-36,/
C=CCNc1sc(C(=O)c2ccccc2)c(N)c1C#N,i,i,-5,i,96*,i
CCOc1ccc(NC(=O)CN(C)C(=O)CCNC(=O)c2ccc(Br)cc2)cc1OCC,i,i,-14,i,/,i
COc1ccc(CN(C(=O)Cc2cccs2)C(C(=O)NC2CCCC2)c2ccncc2)cc1 (centres undefined),i,i,-1,i,37,i
O=C(COc1ccccc1F)Nc1ccc(S(=O)(=O)NCc2ccco2)cc1,8*,i,-10,i,-22,i
Cc1cccnc1NCc1ccc(O)c2ncccc12,i,i,6.8*,i,78*,i
CCOC(=O)c1c(-c2cccs2)csc1NC(=O)c1ccco1,i,i,-11,i,6,i
SMILES,KCNQ1 pot,KCNK3 block,hERG rescue,KCNQ1 block,PHOSPHO1 inh,KCNK9 block
O=C(CSc1n[nH]c(-c2ccncc2)n1)Nc1ccc(Cl)cc1,i,i,-4,i,12,i
COc1ccc(OC)c(S(=O)(=O)Nc2cccc3c(O)cccc23)c1,i,i,-4,i,/,i
CCC(C(=O)Nc1ccncc1)c1ccccc1 (centres undefined),i,i,-7,i,22,i
COc1cc(C)c(C(=O)Oc2cc(C)c(C(=O)O)c(O)c2C)c(O)c1C(=O)O,i,i,-3,i,/,i
CNC(=O)c1sc(N2N=C3/C(=C/c4ccccc4)CCCC3C2c2ccccc2)nc1C (centres undefined),i,i,-9,i,22,-8.7*
O=C(CN1CCC(NC(=O)c2ccco2)CC1)Nc1ccccc1C(F)(F)F,i,i,-9,i,40,i
N#Cc1c(N)[nH]c(=S)c(C#N)c1-c1ccccc1,i,i,-18,i,96*,i
COc1ccc(CN2[C@@H](CC(=O)O)c3cc(C(F)(F)F)ccc3S2(=O)=O)cc1,i,i,6.4*,i,/,i
COCCn1c(SCc2nc3sc(C(=O)OC)c(C)c3c(=O)[nH]2)nc2ccccc21,i,i,-15,i,92*,i
CN1CCN(C(=O)c2ccc3c(=O)n(Cc4ccco4)c(=S)[nH]c3c2)CC1,i,i,-11,i,69*,i
CCOc1ccccc1NC(=O)CSc1nc2ccccc2nc1N1CCOCC1,i,i,-12,i,31,i
Cc1cc(C)cc(C(=O)NCC(=O)OCC(=O)NC2CCCc3ccccc32)c1 (centres undefined),/,i,/,/,/,/
NS(=O)(=O)c1ccc(NC(=O)COC(=O)c2cccc(S(=O)(=O)N3CCCC3)c2)cc1,i,i,-7,i,44,i
Nc1nc(=S)[nH]c2c1C1(CCCC1)Cc1ccccc1-2,i,i,6.1*,i,54,i
COc1cccc(NC(=O)C2CC(=O)N/C(=N/NC(=O)c3ccc(C)cc3)S2)c1 (centres undefined),i,i,0,i,29,i
COc1ccccc1/C=C/C=N/n1c(-c2ccncc2)n[nH]c1=S,i,i,-7,i,79*,i
O=C(Cc1cccs1)Nc1cccc(-c2nc3cc4ccccc4cc3[nH]2)c1,i,i,-21,9*,21,i
O=C(Cc1cccs1)Nc1nc(-c2ccc(F)c(F)c2)cs1,i,i,-6,i,-1,i
Cc1ccc(NC(=O)C2CCN(c3ncnc4sc(C)c(C)c34)CC2)cc1S(=O)(=O)N(C)C,i,i,-12,i,/,i
CCOc1cc(/C=C2\SC(N)=NC2=O)ccc1O,i,i,-3,i,-6,i
C/C(=N\NC(=S)NCc1ccccc1)c1ccco1,i,i,4.9*,i,38,i
COc1ccc2sc(NC(=O)c3ccco3)nc2c1,i,i,-5,i,96*,i
O=C(c1ccco1)[C@@H]1[C@@H]2C(=O)N(c3ccc(F)cc3)C(=O)[C@@H]2C2c3ccccc3C=CN21 (some centres undefined),i,/,-18,i,55,i
CC1CCCN(C(=O)COC(=O)Cc2ccc(Cl)cc2)C1 (centres undefined),i,i,-5,i,27,i
COc1ccccc1-c1nc2cc3ccccc3cc2nc1-c1ccccc1,i,i,-7,9*,14,i
